The MIC is the smallest concentration in the dilution series that meets the test's criterion for growth inhibition. High values mean a less susceptible organism, low ones a more susceptible organism.

We go through three compounds from ChEMBL document CHEMBL1240376, “Characterization of small ColE-like plasmids mediating widespread dissemination of the qnrB19 gene in commensal enterobacteria” (2010).

What all share (format): functional
The test system of assay [1] is Escherichia coli. Description: Antibacterial activity against tetracycline trimethoprim sulfamethoxazole kanamycin-resistant Escherichia coli isolate C14-9 carrying qnrB19 gene. A digest of the protocol: (§1)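 MICs determined by broth microdilution following CLSI guidelines, with E. coli ATCC 25922 as quality-control strain in every run. Disk diffusion susceptibility was also performed per CLSI.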

The subject of assay [2] is Escherichia coli. Description: Antibacterial activity against ampicillin sulfamethoxazole streptomycin kanamycin-resistant Escherichia coli isolate V6-9 carrying qnrB19 gene. Summed up: as §1
For assay [3], the system named is Escherichia coli. The assay is described as follows: Antibacterial activity against ampicillin tetracyclin streptomycin kanamycin-resistant Escherichia coli isolate V32-1 carrying qnrB19 gene. A digest of the protocol:
as §1

Assay [4] concerns Escherichia coli. The assay is described as follows: Antibacterial activity against Escherichia coli HB101. A digest of the protocol:
as §1

In assay [5] the test system is Escherichia coli. The assay is described as follows: Antibacterial activity against tetracycline sulfamethoxazole streptomycin kanamycin-resistant Escherichia coli isolate M66-6 carrying qnrB19 gene. Summed up:
as §1

Assay [6] has as its system Escherichia coli. The assay is described as follows: Antibacterial activity against ampicillin tetracycline trimethoprim sulfamethoxazole streptomycin-resistant Escherichia coli isolate Y6-7 carrying qnrB19 gene. Summed up: as §1

Each structure is given as a SMILES string. In brackets after ≈: the same amount, converted by molar mass.

Consider `C[C@H]1COc2c(N3CCN(C)CC3)c(F)cc3c(=O)c(C(=O)O)cn1c23.C[C@H]1COc2c(N3CCN(C)CC3)c(F)cc3c(=O)c(C(=O)O)cn1c23.O` [LEVOFLOXACIN], for which the MIC against Escherichia coli [1] was 0.25 µg/mL; in the assay on Escherichia coli [2], 0.25 µg/mL; with Escherichia coli [3], 0.25 µg/mL; against Escherichia coli [4] it was 0.0075 µg/mL.
For `CCn1cc(C(=O)O)c(=O)c2ccc(C)nc21` [NALIDIXIC ACID], the MIC in the assay with Escherichia coli [5] stood at 16 µg/mL (≈ 68.9 µM); against Escherichia coli [6], 16 µg/mL (≈ 68.9 µM); with Escherichia coli [1] it was 32 µg/mL (≈ 138 µM); against Escherichia coli [2], 32 µg/mL (≈ 138 µM); against Escherichia coli [3], 32 µg/mL (≈ 138 µM); against Escherichia coli [4], 4 µg/mL (≈ 17.2 µM).
For `CCn1cc(C(=O)O)c(=O)c2cc(F)c(N3CCNCC3)cc21` [NORFLOXACIN], the MIC in the assay on Escherichia coli [5] worked out at 0.25 µg/mL (≈ 0.783 µM); against Escherichia coli [6], 0.25 µg/mL (≈ 0.783 µM); with Escherichia coli [1], 0.5 µg/mL (≈ 1.57 µM); in the assay on Escherichia coli [2] it was 0.5 µg/mL (≈ 1.57 µM); in the assay on Escherichia coli [3] it was 0.25 µg/mL (≈ 0.783 µM); with Escherichia coli [4] it was 0.003 µg/mL (≈ 0.00939 µM).
